Source: BindingDB's records for doi:10.1021/jm00080a008 (Merck Sharp and Dohme Research Laboratories, 1992)

How the values were obtained:
Myeloperoxidase [1] = target: T1, Myeloperoxidase (Homo sapiens, UniProt P05164); experiment: ChEBML_223053
T1 sequence (P05164 whole entry): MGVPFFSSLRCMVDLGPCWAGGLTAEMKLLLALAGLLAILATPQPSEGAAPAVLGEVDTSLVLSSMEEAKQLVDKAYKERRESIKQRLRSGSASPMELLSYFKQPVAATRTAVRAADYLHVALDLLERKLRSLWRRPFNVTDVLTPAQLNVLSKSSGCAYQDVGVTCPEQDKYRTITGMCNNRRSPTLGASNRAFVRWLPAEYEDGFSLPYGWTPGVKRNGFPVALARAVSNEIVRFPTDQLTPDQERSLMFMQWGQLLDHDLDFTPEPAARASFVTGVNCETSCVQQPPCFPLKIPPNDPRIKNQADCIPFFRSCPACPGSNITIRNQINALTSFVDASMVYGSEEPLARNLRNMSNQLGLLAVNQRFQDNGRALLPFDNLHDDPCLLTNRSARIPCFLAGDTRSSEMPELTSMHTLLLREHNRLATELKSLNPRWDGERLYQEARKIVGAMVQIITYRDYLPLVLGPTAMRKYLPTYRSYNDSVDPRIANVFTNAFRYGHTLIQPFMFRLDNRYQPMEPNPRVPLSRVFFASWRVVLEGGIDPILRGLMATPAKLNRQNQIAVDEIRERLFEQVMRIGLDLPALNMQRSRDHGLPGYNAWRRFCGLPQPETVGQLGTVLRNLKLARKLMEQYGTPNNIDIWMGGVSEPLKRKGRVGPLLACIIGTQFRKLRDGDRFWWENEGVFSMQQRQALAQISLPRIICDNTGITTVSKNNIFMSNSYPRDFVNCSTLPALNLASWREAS
Description: (§1) Compound was tested for the induction of nonspecific myeloperoxidase (MPO) release

Myeloperoxidase [2] = target: T1, Myeloperoxidase; experiment: as §1
Procedure, shortened: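 Freshly isolated human PMN (Ficoll-Hypaque, erythrocytes lysed with NH4Cl/EDTA/KHCO3), 4×10^5/mL in HBSS. Preincubated with compound or 1% aqueous DMSO 20 min at 37 °C, then cytochalasin B (5 μg/mL final) 5 min. Stimulated 5 min at 37 °C with C5a or fMLF, or no stimulus for nonspecific release. MPO read with dimethoxybenzidine/H2O2 at pH 6.0, azide-quenched at 2 min, A450. Duplicate or triplicate.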

SMILES | EC50 (Myeloperoxidase [1]) | EC50 (Myeloperoxidase [2])
Cc1cc(N)c2cc(NC(=O)Nc3ccc4nc(C)cc(N)c4c3)ccc2n1 [Aminoquinuride] | < 3 µM | –
Cc1cc(N)c2cc(NC(=O)/C=C/c3ccccc3Cl)ccc2n1 [MLS000737665] | – | < 3 µM
